The results in this text go back to PMC6858491 (ACS chemical biology, 2019).

The subject of the test is Jurkat cells. Briefly: Apoptotic protection assay. The format is cell-based. The following applies: 20 µM inhibitor for 3 h before 10 ng/mL MegaFasL, CellTiter-Glo. An outline of the steps:
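Jurkat A3 cells were grown near confluence (10% FBS, pen/strep/glutamine, 37 °C, 5% CO2), resuspended in fresh medium, and plated at 10,000 cells/well. They were then given test compound (20 µM, or a concentration series with 30 min pretreatment) or DMSO vehicle, for set times before or after 10 ng/mL MegaFasL. Viability was read by CellTiter-Glo 3 h after induction.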

In the case of Z-D^ME^MVD^M-FMK [0^M], the “protection from extrinsic apoptosis (cellular viability)” value was “able to preserve cellular viability”.
